Measurements taken from ChEMBL document CHEMBL5247578, “Effective synthesis of benzimidazoles-imidazo[1,2-a]pyrazine conjugates: A comparative study of mono-and bis-benzimidazoles for antitumor activity” (Eur J Med Chem, 2019).

Tests used:
NCI/ADR-RES = assay: Antiproliferative activity against human NCI/ADR-RES cells assessed as cell growth at 0.00001 M incubated for 48 hrs by SRB assay relative to control; format: functional; conditions: read-out: Activity
HCC 2998 = assay: Antiproliferative activity against human HCC 2998 cells assessed as cell growth at 0.0001 M incubated for 48 hrs by SRB assay relative to control; format: functional; conditions: read-out: Activity
Summary of the method: (§1)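 NCI-60 five-dose screen (10^-4 to 10^-8 M). Cells grown in RPMI 1640 with 5% FBS and 2 mM L-glutamine, plated at 5,000-40,000 cells/well and preincubated 24 h. Drug given from DMSO stock, then 48 h at 37 °C, 5% CO2. For adherent lines, cells fixed with cold TCA, SRB-stained and read at 515 nm. Percent growth taken against time-zero and untreated control.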

NCI-H460 [1] = assay: Antiproliferative activity against human NCI-H460 cells assessed as cell growth at 0.00001 M incubated for 48 hrs by SRB assay relative to control; format: functional; conditions: read-out: Activity
MDA-MB-468 [2] = assay: Antiproliferative activity against human MDA-MB-468 cells assessed as cell growth inhibition by measuring lethal concentration incubated for 48 hrs by sulforhodamine B assay; format: functional; conditions: read-out: LC50 (the source's name)
HOP-92 = assay: Antiproliferative activity against human HOP-92 cells assessed as cell growth at 0.00001 M incubated for 48 hrs by SRB assay relative to control; format: functional; conditions: read-out: Activity; summary of the method: as §1
Hs-578T = assay: Antiproliferative activity against human Hs-578T cells assessed as cell growth at 0.00000001 M incubated for 48 hrs by SRB assay relative to control; format: functional; conditions: dose 10 nM, read-out: Activity
Summary of the method: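 NCI-60 five-dose mode, 10^-4 to 10^-8 M in 10-fold steps. RPMI 1640, 5% FBS, 2 mM L-glutamine; 24 h preincubation, then 48 h drug exposure at 37 °C. Stocks in DMSO at 400× the top concentration, diluted in medium with gentamicin. TCA fixation, SRB staining, absorbance at 515 nm. Percent growth from time-zero (Tz), control (C) and test (Ti) readings.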

OVCAR-8 = assay: Antiproliferative activity against human OVCAR-8 cells assessed as cell growth at 0.000001 M incubated for 48 hrs by SRB assay relative to control; format: functional; conditions: read-out: Activity
SK-MEL-28 = assay: Antiproliferative activity against human SK-MEL-28 cells assessed as cell growth at 0.00001 M incubated for 48 hrs by SRB assay relative to control; format: functional; conditions: read-out: Activity
ACHN = assay: Growth inhibition against human ACHN cells assessed as total growth inhibitory concentration incubated for 48 hrs by sulforhodamine B assay; format: functional
Calf thymus DNA = assay: Binding affinity to calf thymus DNA assessed as binding constant at temperature of 298 K by Stern-Volmer quenching plot based fluorescence spectroscopic method; format: nucleic-acid assay; conditions: Bos taurus
UACC-257 [3] = assay: Antiproliferative activity against human UACC-257 cells assessed as cell growth at 0.00000001 M incubated for 48 hrs by SRB assay relative to control; format: functional; conditions: dose 10 nM, read-out: Activity
KM12 [4] = assay: Growth inhibition against human KM12 cells assessed as total growth inhibitory concentration incubated for 48 hrs by sulforhodamine B assay; format: functional
SF-295 = assay: Antiproliferative activity against human SF-295 cells assessed as cell growth at 0.0000001 M incubated for 48 hrs by SRB assay relative to control; format: functional; conditions: dose 100 nM, read-out: Activity
KM12 [5] = assay: Antiproliferative activity against human KM12 cells assessed as cell growth inhibition by measuring lethal concentration incubated for 48 hrs by sulforhodamine B assay; format: functional; conditions: read-out: LC50 (the source's name)
A549 [6] = assay: Antiproliferative activity against human A549 cells assessed as cell growth at 0.000001 M incubated for 48 hrs by SRB assay relative to control; format: functional; conditions: read-out: Activity
Summary of the method: (§2)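 NCI-60 five-dose screen over 10^-4–10^-8 M (10-fold dilutions). Cells grown in RPMI 1640 with 5% FBS and 2 mM L-glutamine, seeded at 5,000–40,000 cells/well and preincubated 24 h. Drug from DMSO stock, 48 h at 37 °C, 5% CO2. Adherent cells TCA-fixed and stained with 0.4% SRB; A515 read. Percent growth = (Ti−Tz)/(C−Tz)×100, or (Ti−Tz)/Tz×100 when Ti<Tz.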

OVCAR-5 = assay: Antiproliferative activity against human OVCAR-5 cells assessed as cell growth at 0.00001 M incubated for 48 hrs by SRB assay relative to control; format: functional; conditions: read-out: Activity
SN12C = assay: Antiproliferative activity against human SN12C cells assessed as cell growth at 0.000001 M incubated for 48 hrs by SRB assay relative to control; format: functional; conditions: read-out: Activity
UACC-257 [7] = assay: Antiproliferative activity against human UACC-257 cells assessed as cell growth at 0.0000001 M incubated for 48 hrs by SRB assay relative to control; format: functional; conditions: dose 100 nM, read-out: Activity
SR = assay: Growth inhibition against human SR cells assessed as total growth inhibitory concentration incubated for 48 hrs by sulforhodamine B assay; format: functional
HOP-62 = assay: Growth inhibition against human HOP-62 cells incubated for 48 hrs by sulforhodamine B assay; format: functional
LOX IMVI = assay: Antiproliferative activity against human LOX IMVI cells assessed as cell growth at 0.0000001 M incubated for 48 hrs by SRB assay relative to control; format: functional; conditions: dose 100 nM, read-out: Activity
NCI-H460 [8] = assay: Growth inhibition against human NCI-H460 cells incubated for 48 hrs by sulforhodamine B assay; format: functional
MDA-MB-468 [9] = assay: Antiproliferative activity against human MDA-MB-468 cells assessed as cell growth at 0.00001 M incubated for 48 hrs by SRB assay relative to control; format: functional; conditions: read-out: Activity
A498 [10] = assay: Antiproliferative activity against human A498 cells assessed as cell growth at 0.0001 M incubated for 48 hrs by SRB assay relative to control; format: functional; conditions: read-out: Activity; summary of the method: as §2
A549 [11] = assay: Antiproliferative activity against human A549 cells assessed as cell growth at 0.00000001 M incubated for 48 hrs by SRB assay relative to control; format: functional; conditions: dose 10 nM, read-out: Activity; summary of the method: as §2
OVCAR-4 = assay: Antiproliferative activity against human OVCAR-4 cells assessed as cell growth at 0.000001 M incubated for 48 hrs by SRB assay relative to control; format: functional; conditions: read-out: Activity
TK-10 = assay: Antiproliferative activity against human TK-10 cells assessed as cell growth inhibition by measuring lethal concentration incubated for 48 hrs by sulforhodamine B assay; format: functional; conditions: read-out: LC50 (the source's name)
Summary of the method: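 NCI-60 five-dose screen (10^-4 to 10^-8 M, 10-fold dilutions; DMSO stocks). Cells in RPMI 1640 with 5% FBS and 2 mM L-glutamine, preincubated 24 h, then exposed 48 h at 37 °C, 5% CO2. Fixed with cold TCA, stained with 0.4% SRB, absorbance read at 515 nm. Time-zero plates used as reference. LC50 taken from [(Ti-Tz)/Tz]×100 […].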

A498 [12] = assay: Antiproliferative activity against human A498 cells assessed as cell growth at 0.000001 M incubated for 48 hrs by SRB assay relative to control; format: functional; conditions: read-out: Activity; summary of the method: as §2
SK-MEL-5 = assay: Antiproliferative activity against human SK-MEL-5 cells assessed as cell growth at 0.000001 M incubated for 48 hrs by SRB assay relative to control; format: functional; conditions: read-out: Activity
NCI-H322M = assay: Antiproliferative activity against human NCI-H322M cells assessed as cell growth inhibition by measuring lethal concentration incubated for 48 hrs by sulforhodamine B assay; format: functional; conditions: read-out: LC50 (the source's name)

| Compound | growth at 10 µM (NCI/ADR-RES) [%] | growth at 100 µM (HCC 2998) [%] | growth at 10 µM (NCI-H460 [1]) [%] | CC50 (MDA-MB-468 [2]) [µM] | growth at 10 µM (HOP-92) [%] | growth at 0.01 µM (Hs-578T) [%] | growth at 1 µM (OVCAR-8) [%] | growth at 10 µM (SK-MEL-28) [%] | TGI (ACHN) [µM] | Kb (Calf thymus DNA) | growth at 0.01 µM (UACC-257 [3]) [%] | TGI (KM12 [4]) [µM] | growth at 0.1 µM (SF-295) [%] | CC50 (KM12 [5]) [µM] | growth at 1 µM (A549 [6]) [%] | growth at 10 µM (OVCAR-5) [%] | growth at 1 µM (SN12C) [%] | growth at 0.1 µM (UACC-257 [7]) [%] | TGI (SR) [µM] | GI50 (HOP-62) [µM] | other results |
| --- | --- | --- | --- | --- | --- | --- | --- | --- | --- | --- | --- | --- | --- | --- | --- | --- | --- | --- | --- | --- | --- |
| COc1ccc(-c2cn3ccnc3c(-c3ccc4ncn(C5CCCCC5)c4c3)n2)cc1 | -4 | 20 | 4 | > 100 | 2 | 106 | 92 | 33 | > 100 | 36.5 10^4/M | 100 | > 100 | 91 | > 100 | 63 | 31 | 66 | 104 | > 100 | 1.09 | growth at 0.1 µM (LOX IMVI): 92%; GI50 (NCI-H460 [8]): 0.622 µM; growth at 10 µM (MDA-MB-468 [9]): 21%; growth at 100 µM (A498 [10]): 24%; growth at 0.01 µM (A549 [11]): 102%; growth at 1 µM (OVCAR-4): 84%; CC50 (TK-10): > 100 µM; growth at 1 µM (A498 [12]): 44%; growth at 1 µM (SK-MEL-5): 41%; CC50 (NCI-H322M): > 100 µM |
| c1ccc(Cn2cnc3ccc(-c4nc(-c5ccc6c(c5)ncn6C5CCCCC5)cn5ccnc45)cc32)cc1 | -30 | -89 | -32 | > 100 | -90 | 99 | 102 | -9 | > 100 | 9.58 10^4/M | 101 | 4.93 | 92 | > 100 | 106 | -3 | 95 | 105 | > 100 | 2.13 | growth at 0.1 µM (LOX IMVI): 94%; GI50 (NCI-H460 [8]): 2.3 µM; growth at 10 µM (MDA-MB-468 [9]): -49%; growth at 100 µM (A498 [10]): -83%; growth at 0.01 µM (A549 [11]): 105%; growth at 1 µM (OVCAR-4): 96%; CC50 (TK-10): > 100 µM; growth at 1 µM (A498 [12]): 97%; growth at 1 µM (SK-MEL-5): 80%; CC50 (NCI-H322M): > 100 µM |
